Test results published in ChEMBL document CHEMBL4513216, “Probing the Open Global Health Chemical Diversity Library for Multistage-Active Starting Points for Next-Generation Antimalarials” (ACS Infect Dis, 2020).

Experiment: Toxicity liver stage against HepG2, at 10uM
Assay type: cell-based
Parameters: test concentration 10 uM, cell line HepG2-A16-CD81EGFP
Settings: human, HepG2-A16-CD81EGFP cells; read-out: INHIBITION
Procedure, shortened: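 Uninfected HepG2-A16-CD81EGFP cells, 3 × 10^3 per well, 1536-well, plated on prespotted compound at 10 μM final, parasite-free screening media added to match infected plates; puromycin 10 μM positive, DMSO 0.5% negative; run in parallel with 48 h PbLuc assay at 37 °C, 5% CO2; viability by CellTiter-Glo luminescence, normalized to controls.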

| SMILES | cytotoxicity at 10 µM [%] |
| --- | --- |
| COCCn1cnc2ccc(NC(=O)CCCn3cccn3)cc2c1=O | 6.43 |
| N#CCC(=O)NCc1nnc2n1CCN(Cc1nccs1)C2 | -149 |
| CCCc1nnc2sc(-c3cc(C(C)C)n[nH]3)nn12 | 17.7 |
| COc1ccc(NC(=O)c2cnc(N(C)C3CCCCC3)nc2N)cc1 | -3.64 |
| Cc1ccc(C)c(-n2ccc3nc(N4CCCC4)ncc3c2=O)c1 | 18.6 |
| Cc1ccccc1N1CC2(CCN(S(=O)(=O)c3cccs3)C2)CC1=O (stereo unspecified) | 14.1 |
| Cn1cnc2c1C(COCc1cccnc1)N(Cc1ccccn1)CC2 (stereo unspecified) | -13.3 |
| O=C(CCC(=O)NCc1cccc(Br)c1)NCCN1CCCC1 | 10 |
| CCN(c1ccccc1C(=O)O)S(=O)(=O)c1cccc2cccnc12 | 1.28 |
| Cc1ccc(CNC(=O)c2cc(C)n(C)n2)o1 | 0.25 |
| COc1ccc(NC(=O)c2cnc(C3CCN(C)CC3)nc2C)cc1 | -1.46 |
| CC(C)c1nnc(NC(=O)N(C)Cc2ccncc2)s1 | 5.28 |
| CNC(=O)COC(=O)c1ccn(-c2ccc(Cl)c(Cl)c2)n1 | 20.9 |
| Cc1csc(CN(C)S(=O)(=O)c2ccc(C)c(N(C)C)c2)n1 | 13.7 |
| CC(=O)N1CCN(C(=O)c2ccc(-c3cccc(C)c3)[nH]c2=O)CC1 | 3.64 |
| CC(C)c1cc(NC(=O)CNC2CCc3nc(C(C)C)nn3C2)on1 (stereo unspecified) | 0.246 |
| O=S(=O)(CCc1ccccc1Cl)CC(O)CO (stereo unspecified) | 10.7 |
| CS(=O)(=O)NCCCn1ccc2ccccc21 | 4.77 |
| COC(C)c1noc(CN(C)c2ncc(Br)cn2)n1 (stereo unspecified) | -1.26 |
| Cn1nc(C(=O)NCCc2ccc(OC3CCCC3)cc2)ccc1=O | -2.61 |
| CCn1ccnc1CN1CCN(c2ccc3nnc(C)n3n2)CC1 | 3.35 |

| SMILES | cytotoxicity at 10 µM [%] |
| --- | --- |
| COCCOc1ccc(S(=O)(=O)Nc2cccc(O)c2F)cc1C | 27.7 |
| CCOC(=O)NCCC(=O)NCc1ccc(Oc2cccc(F)c2)nc1 | 10.9 |
| NC(=O)c1cccc(CNC(=O)NCCOc2ccc(F)c(F)c2)c1 | 9.77 |
| Fc1ccc(OCC2CCCO2)c(NCc2noc(C3CC3)n2)c1 (stereo unspecified) | 9.61 |
| OC1CCN(c2ccccc2NCc2nc(-c3cccs3)no2)CC1 | 10.8 |
| CSC(C)C(=O)N(C)C1CCN(c2ccc(Cl)cc2)CC1 (stereo unspecified) | 0.204 |
| Cc1c(C2CC2)n[nH]c1NC(=O)C1CCCN(C(=O)NCC(C)C)C1 (stereo unspecified) | 13.9 |
| c1cnnc(NCC2CN(CCn3cccn3)CCO2)c1 (stereo unspecified) | 5.53 |
| CNc1cc2c(nn1)CCN(C(=O)c1ccc(-n3cccn3)nc1)C2 | -4.78 |
| CCN1CCN(c2ccc(NC(=O)CC(C)C)c(C)c2)CC1 | -8.87 |
| CCN(CC)C(=O)CCNc1cncc(-n2nc(C)cc2C)n1 | 2.41 |
| CC(C)(C)c1n[nH]c(C2CN(C(=O)c3cc(C4CC4)on3)CCO2)n1 (stereo unspecified) | -15.8 |
| CO[C@H]1CO[C@@]2(CCCN(C(=O)N(C)C)C2)C1 | -97.4 |
| Cn1cnc2c(-c3cccnc3)nc(C3CCN(S(C)(=O)=O)CC3)cc21 | -118 |
| c1cncc(CN2CCn3cc(CN4CCCCC4)nc3C2)c1 | -102 |
| Cc1ccc(N2C[C@H]3OCC[C@H]3[C@H](C(=O)NC3CCCC3)C2)nn1 | -75.6 |
| Cc1cnc(C(=O)N2C[C@@H](NS(C)(=O)=O)[C@@H]3OCCC[C@@H]32)cn1 | -89.7 |
| CS(=O)(=O)NCc1ncn2c1CN(C(=O)C1CCCCC1)CCC2 | -71.2 |
| Cc1cc(C(=O)N2CCc3ncc(CN4CCOCC4)n3CC2)no1 | 3.76 |
| CCc1noc(CNc2nc(-c3cccnc3)nc3c2CCNCC3)n1 | 0.562 |
| Cc1ccc(CN(C)Cc2cnc(N3CCOCC3)s2)o1 | -8.46 |

| SMILES | cytotoxicity at 10 µM [%] |
| --- | --- |
| O=C(c1ccc(-n2cccn2)cc1Cl)N1CCCC(O)(CO)C1 (stereo unspecified) | -0.226 |
| Cc1cc(=O)c(C(=O)N2CCC(C(O)Cc3ccccc3)CC2)c(C)[nH]1 (stereo unspecified) | 12.2 |
| CC1=CC[C@@H]2CN(C(=O)c3ccc(-c4nnn(C)n4)cc3)C[C@@H]2C1 | 7.16 |
| COCc1noc(-c2ccc(N3CCCCC3CCCO)nc2)n1 (stereo unspecified) | -3.31 |
| CC(C)OC(=O)N1CCC(Cc2ccc(C(=O)O)cc2)C1 (stereo unspecified) | 3.38 |
| CN1CCCC2(CCN(c3cc(C(F)(F)F)nc(N(C)C)n3)C2)C1=O (stereo unspecified) | 13.1 |
| Cc1nc(C(C)C)ncc1C(=O)N1CCC(c2ccccc2C(=O)O)C1 (stereo unspecified) | 1.93 |
| CC[C@@]1(O)CCN(C(=O)CCSCc2ccc(F)cc2)C[C@H]1O | 0.264 |
| Cc1cc(NC(C)c2nncn2C2CCCC2)n2nc(C)cc2n1 (stereo unspecified) | 5.99 |
| O=S(=O)(c1ccc(-c2cnco2)cc1)N1CCC2(CCCNC2)C1 (stereo unspecified) | -27.3 |
| CCn1cncc1Cn1ncc2ccccc2c1=O | 3.7 |
| COCCN1CCCC(O)(CN2CCN(Cc3ccncc3)CC2)C1=O (stereo unspecified) | -8.24 |
| Cc1ccccc1CCC1CCCN(Cc2nnc(-c3ccco3)o2)C1 (stereo unspecified) | -116 |
| CSc1cccc(CNC(=O)[C@H]2CNC[C@H](C(=O)N3CCOCC3)C2)c1 | -1.74 |
| Cc1nc(-c2ccncc2)ncc1C(C)NC(=O)CN1CCCCC1 (stereo unspecified) | 1.47 |
| CC(=O)NCCCC(=O)N1CCc2[nH]c(-c3ccccc3)nc2C1 | -3.73 |
| Cc1ccc(CN(C)C(=O)c2n[nH]c(N)c2-c2ccccc2)o1 | -4.81 |
| COC(=O)C1Cc2nc[nH]c2CN1Cc1ccc(Sc2ncccn2)o1 (stereo unspecified) | -3.94 |
| CCc1nc(N2CCC3(CCC(=O)N(CCCO)C3)CC2)no1 | 0.814 |
| CCCN1CCCn2nc(CNC(=O)CCc3scnc3C)cc2C1 | 1.47 |
| Cn1ccc(C(=O)N2CCC(Cc3cnc4[nH]ccc4c3)CC2)n1 | 8.77 |

| SMILES | cytotoxicity at 10 µM [%] |
| --- | --- |
| CNc1cncc(C2CCCN2Cc2ccccn2)n1 (stereo unspecified) | 0.0241 |
| Cn1cccc1C(=O)Nc1cc(F)ccc1OCC1CCCO1 (stereo unspecified) | -7.59 |
| CC(=O)NC1CCCN(C(=O)NCc2ccc(-c3ccn[nH]3)cc2)C1 (stereo unspecified) | -7.84 |
| CN(CC(=O)NC1(C#N)CCCC1)C1CCCN(c2cccnn2)C1 (stereo unspecified) | -9.75 |
| Cc1ncsc1C(=O)NCc1cccs1 | -1.89 |
| CC(C)c1cc(C(=O)NCCN2CCCS2(=O)=O)n[nH]1 | -9.91 |
| CN(C(=O)NCc1ccncc1)C1CCN(c2ccccc2)C1=O (stereo unspecified) | -13.5 |
| OC(COc1ccccc1)CN1CCC(c2ccn[nH]2)CC1 (stereo unspecified) | -3.76 |
| Cc1nc(C)n(CC2CCCN(Cc3nc(C)c(C)o3)C2)n1 (stereo unspecified) | -2.68 |
| O=C(O)C1(Cc2ccc(-c3cccs3)cc2)CCNC1 (stereo unspecified) | -0.74 |
| O=C1COC2(CCN(Cc3nccs3)CC2)CN1c1ccccc1 | -114 |
| CN1CCCn2c(nc(CNC(=O)c3ccsc3)cc2=O)C1 | 3.09 |
| COCCNC(=O)C1CN(Cc2cccnc2)Cc2ccnn2C1 (stereo unspecified) | -76.1 |
| CS(=O)(=O)N1CCOCC2(CCN(Cc3ccoc3)CC2)C1 | 2.64 |
| CNC(=O)NCC1CCC2(CCN(C(=O)c3ccccn3)CC2)CO1 (stereo unspecified) | -102 |
| O=C(c1ccoc1)N1CC[C@@H](N2CCOCC2)[C@@H]1Cc1ccccc1 | -82 |
| CCN1CCc2c(CNC(=O)c3nccn3C)cncc2C1 | -109 |
| CCS(=O)(=O)N1CCC2(CC1)CN(Cc1ccccn1)C(=O)CO2 | 3.01 |
